pIC50: −log10 of the molar value. Entries after “also recorded” stand apart in the source; their conditions may differ.
Legend:
PC3 cells [1] = assay: Serum-free cell survival assay; assay type: cell-based, human; settings: prostate cancer (PC3) cells; JW480 1 μM, 48 h in situ
MAGE lipids = assay: Lipid measurements; assay type: cell-based, human; settings: for MAGE lipids: prostate cancer cells (Figure S4); for MAGE lipid levels: 1 μM, 48 hr
PC3 cells [2] = assay: Invasion assay; assay type: cell-based, human; settings: prostate cancer (PC3) cells; JW480 1 μM, 48 h in situ
FAAH = target: T1, FAAH (Mus musculus, UniProt O08914); assay: Competitive ABPP of FAAH in mouse brain proteome; assay type: biochemical; settings: gel-based competitive ABPP of a mouse brain proteome
T1 sequence (O08914 1-579): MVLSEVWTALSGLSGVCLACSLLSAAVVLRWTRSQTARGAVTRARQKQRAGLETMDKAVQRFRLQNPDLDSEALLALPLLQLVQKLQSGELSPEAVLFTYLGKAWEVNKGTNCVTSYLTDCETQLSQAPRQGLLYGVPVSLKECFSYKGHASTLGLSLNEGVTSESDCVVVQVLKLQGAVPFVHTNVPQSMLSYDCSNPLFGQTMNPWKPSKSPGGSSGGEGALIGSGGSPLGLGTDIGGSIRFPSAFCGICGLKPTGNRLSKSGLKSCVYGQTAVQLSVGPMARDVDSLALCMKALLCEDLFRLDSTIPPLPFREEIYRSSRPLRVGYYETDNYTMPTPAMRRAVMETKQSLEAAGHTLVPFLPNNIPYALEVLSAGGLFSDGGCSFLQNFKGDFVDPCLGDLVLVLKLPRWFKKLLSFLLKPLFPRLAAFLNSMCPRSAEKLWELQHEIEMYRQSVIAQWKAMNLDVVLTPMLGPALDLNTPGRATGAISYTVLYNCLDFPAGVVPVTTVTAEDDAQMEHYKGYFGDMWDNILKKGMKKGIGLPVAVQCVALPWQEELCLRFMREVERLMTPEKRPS

HSL = target: T2, HSL (Mus musculus, UniProt P54310); assay: Competitive ABPP in rosiglitazone-differentiated 3T3-10T1/2 adipocyte proteome; assay type: biochemical
T2 sequence (P54310 1-759): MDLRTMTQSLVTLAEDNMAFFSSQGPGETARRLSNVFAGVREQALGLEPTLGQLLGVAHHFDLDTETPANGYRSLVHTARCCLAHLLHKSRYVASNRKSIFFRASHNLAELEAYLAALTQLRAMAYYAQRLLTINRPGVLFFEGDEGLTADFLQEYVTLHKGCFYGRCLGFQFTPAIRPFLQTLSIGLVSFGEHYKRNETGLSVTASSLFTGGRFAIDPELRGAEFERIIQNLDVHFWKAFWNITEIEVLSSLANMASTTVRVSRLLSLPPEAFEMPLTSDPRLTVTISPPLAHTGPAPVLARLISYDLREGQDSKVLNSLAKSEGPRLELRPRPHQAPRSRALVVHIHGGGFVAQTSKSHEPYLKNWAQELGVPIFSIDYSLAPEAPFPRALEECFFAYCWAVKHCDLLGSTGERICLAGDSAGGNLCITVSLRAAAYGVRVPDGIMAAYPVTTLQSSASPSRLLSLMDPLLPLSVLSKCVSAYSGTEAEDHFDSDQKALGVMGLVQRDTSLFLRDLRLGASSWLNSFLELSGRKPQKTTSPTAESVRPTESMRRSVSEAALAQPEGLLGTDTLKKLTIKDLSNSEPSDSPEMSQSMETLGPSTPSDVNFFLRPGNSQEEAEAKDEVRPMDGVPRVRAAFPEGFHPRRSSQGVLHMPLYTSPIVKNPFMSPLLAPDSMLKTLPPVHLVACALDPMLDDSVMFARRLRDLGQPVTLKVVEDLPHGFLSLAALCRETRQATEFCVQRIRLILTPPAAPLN

AChE = AChE (Mus musculus, UniProt P21836); settings: mouse brain proteome; for pIC50: read-out: IC50 for AChE, substrate acetylthiocholine
AChE, sequence (P21836 32-614): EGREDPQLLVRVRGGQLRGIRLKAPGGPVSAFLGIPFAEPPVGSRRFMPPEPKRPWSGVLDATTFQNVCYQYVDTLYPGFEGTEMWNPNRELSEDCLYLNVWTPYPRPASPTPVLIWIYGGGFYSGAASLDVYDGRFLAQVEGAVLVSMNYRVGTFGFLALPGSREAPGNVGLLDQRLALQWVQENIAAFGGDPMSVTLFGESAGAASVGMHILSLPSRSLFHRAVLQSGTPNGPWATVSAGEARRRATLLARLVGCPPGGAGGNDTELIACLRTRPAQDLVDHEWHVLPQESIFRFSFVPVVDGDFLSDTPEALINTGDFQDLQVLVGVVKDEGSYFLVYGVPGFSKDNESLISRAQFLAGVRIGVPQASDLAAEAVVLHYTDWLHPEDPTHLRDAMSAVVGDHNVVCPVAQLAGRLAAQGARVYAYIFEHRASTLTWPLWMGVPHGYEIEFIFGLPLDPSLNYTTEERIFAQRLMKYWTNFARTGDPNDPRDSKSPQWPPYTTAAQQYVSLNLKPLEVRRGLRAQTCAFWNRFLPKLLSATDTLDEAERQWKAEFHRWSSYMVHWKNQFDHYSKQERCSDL

PC3 cells [3] = assay: Cell migration assay; assay type: cell-based, human; settings: prostate cancer (PC3) cells; JW480 1 μM, 48 h in situ
mouse brain KIAA1363 = target: T3, mouse brain KIAA1363 (Mus musculus, UniProt Q8BLF1); assay: Gel-based competitive ABPP; assay type: biochemical; settings: read-out: IC50 for KIAA1363, mouse brain proteome
T3 sequence (Q8BLF1 1-408): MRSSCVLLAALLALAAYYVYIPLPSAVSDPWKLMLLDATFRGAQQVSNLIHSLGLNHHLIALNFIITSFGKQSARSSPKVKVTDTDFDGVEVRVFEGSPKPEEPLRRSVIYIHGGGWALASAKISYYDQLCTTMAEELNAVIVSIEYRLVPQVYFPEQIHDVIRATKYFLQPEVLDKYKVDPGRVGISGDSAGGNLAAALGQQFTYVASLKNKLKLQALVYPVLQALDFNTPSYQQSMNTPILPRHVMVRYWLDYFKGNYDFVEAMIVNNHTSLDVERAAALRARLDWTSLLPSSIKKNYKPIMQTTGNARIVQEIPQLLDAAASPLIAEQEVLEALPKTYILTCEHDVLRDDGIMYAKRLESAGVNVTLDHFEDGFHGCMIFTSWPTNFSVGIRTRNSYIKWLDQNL

KIAA1363 [4] = target: T4, KIAA1363 (Homo sapiens, UniProt Q6PIU2); assay: Gel-based competitive ABPP in living PC3 cells; assay type: cell-based; settings: for pIC50: read-out: IC50 for KIAA1363
T4 sequence (Q6PIU2 1-408): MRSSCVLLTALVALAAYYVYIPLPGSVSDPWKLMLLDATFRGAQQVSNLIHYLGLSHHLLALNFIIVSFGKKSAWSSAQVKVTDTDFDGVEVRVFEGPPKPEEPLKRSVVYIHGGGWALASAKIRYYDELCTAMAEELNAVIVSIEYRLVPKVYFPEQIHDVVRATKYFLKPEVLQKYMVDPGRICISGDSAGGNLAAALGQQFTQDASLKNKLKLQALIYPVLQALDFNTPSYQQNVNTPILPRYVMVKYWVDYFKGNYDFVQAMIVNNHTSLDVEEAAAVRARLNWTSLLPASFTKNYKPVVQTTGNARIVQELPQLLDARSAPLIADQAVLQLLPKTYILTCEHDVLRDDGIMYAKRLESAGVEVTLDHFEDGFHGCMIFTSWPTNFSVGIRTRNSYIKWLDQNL

LNCaP cells = assay: Cell survival assay in LNCaP cells; assay type: cell-based, human; settings: which express low levels of KIAA1363
KIAA1363 [5] = target: T4, KIAA1363; assay: Gel-based competitive ABPP in PC3 cell proteomes; assay type: biochemical; settings: read-out: IC50 for human KIAA1363, in vitro treatment
[6] = system: serine hydrolase activities detected in PC3 cells; assay: Competitive ABPP-MudPIT of PC3 cells treated in situ; assay type: cell-based, human; settings: 1 μM in situ, ~30 serine hydrolase activities
[7] = system: other mouse brain serine hydrolases; assay: Gel-based competitive ABPP, other serine hydrolases of mouse brain proteome; assay type: biochemical
PC3 tumor xenograft = PC3 tumor xenograft growth in SCID mice; assay type: in vivo, mouse; settings: 80 mg/kg, oral gavage, one dose per day, versus vehicle
In short: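 PC3 cells were washed, trypsinised, resuspended serum-free at 2.0 × 10^4 cells/μL, and 100 μL was injected into the flank of C.B17 SCID mice. Dosing was once daily by oral gavage in PEG300 (4 μL/g) or vehicle, starting immediately after injection. Tumours were measured with calipers every 3 days and excised 4 hr after the final dose on day 33 for ABPP.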

[8] = target: serine hydrolase activities detected in the brain proteome (Mus musculus, UniProt P21836); settings: brain proteome of treated mice (Figure 4C)
serine hydrolase activities detected in the brain proteome, sequence (P21836 32-614): as the sequence (P21836 32-614) above

[9] = target: T5, KIAA1363 (2-acetyl MAGE hydrolase activity) (Homo sapiens, UniProt Q6PIU2); assay: 2-Acetyl MAGE hydrolytic activity assay in prostate cancer cells; assay type: cell-based; settings: 1 μM, 48 h
T5 sequence (Q6PIU2 1-408): T4 sequence (Q6PIU2 1-408)

brain KIAA1363 = target: T6, brain KIAA1363 (Mus musculus, UniProt Q8BLF1); assay: Competitive ABPP of brain proteomes from inhibitor-treated mice; assay type: in vivo; settings: for inhibition of brain KIAA1363: 4 hr
T6 sequence (Q8BLF1 1-408): T3 sequence (Q8BLF1 1-408)

CCCCOC[C@H]1CCCC[C@H]1COCCNC(=O)Oc1ccccc1F [AS115, reference compound]
survival in serum-free media (PC3 cells [1]): also observed | MAGE lipids (MAGE lipids): reductions | invasion (PC3 cells [2]): also observed

COc1ccc(CNC(=O)Oc2cccc3c2OC(C)(C)C3)cc1 [JW148]
selectivity for KIAA1363 compared to FAAH (FAAH): good selectivity | cross-reactivity with HSL (HSL): cross-reactivity | survival in serum-free media (PC3 cells [1]): also observed | MAGE lipids (MAGE lipids): reductions | invasion (PC3 cells [2]): also observed | cross-reactivity with AChE (AChE): cross-reactivity | pIC50 (AChE): 6.00 | migration (PC3 cells [3]): also observed | pIC50 (mouse brain KIAA1363): ~6.70

CC(C)c1ccccc1OC(=O)NCCc1ccc2ccccc2c1 [JW480]
time in situ inhibition of KIAA1363 was maintained (KIAA1363 [4]; 1 μM, in situ): at least 48 hr | pIC50 (KIAA1363 [4]; PC3 cells, in situ): 8.22 | pIC50 (KIAA1363 [4]; living PC3 cells, in situ treatment, presence or absence of 10% fetal calf serum): 7.92 to 8.22 | cross-reactivity with HSL (HSL): negligible cross-reactivity | survival in LNCaP cells (LNCaP cells): did not affect | survival in serum-free media (PC3 cells [1]): reductions; also recorded: reduced | MAGE lipid levels (MAGE lipids; DU145 cells): significant reductions; also recorded: significantly reduces | MAGE lipid levels (MAGE lipids; PC3 cells): significant reductions; also recorded: significantly reduces | pIC50 (KIAA1363 [5]): 7.92 | off-target activity across serine hydrolases by ABPP-MudPIT [6]: no off-target activity; also recorded: only KIAA1363 was inhibited | cross-reactivity with other mouse brain serine hydrolases [7]: negligible cross-reactivity | PC3 tumor growth (PC3 tumor xenograft): significantly impaired; also recorded: significantly reduces | invasion (PC3 cells [2]): reductions; also recorded: reduced | cross-reactivity with AChE by competitive ABPP-MudPIT [8]: negligible cross-reactivity | 2-acetyl MAGE hydrolase activity ([9]; DU145 cells): completely blocked; also recorded: ablates | 2-acetyl MAGE hydrolase activity ([9]; PC3 cells): completely blocked; also recorded: ablates | cross-reactivity with AChE (AChE): negligible cross-reactivity | pIC50 (AChE): < 4.00 | time of full inhibition of KIAA1363 in mice (brain KIAA1363; following a single administration, orally active): at least 24 hrs | inhibition of brain KIAA1363 (brain KIAA1363; mice, 5 mg/kg i.p.): complete inhibition | inhibition of brain KIAA1363 (brain KIAA1363; mice, 20 mg/kg oral): complete inhibition | time inhibition of KIAA1363 was maintained in vivo (brain KIAA1363; mice, single administration, 20 mg/kg, oral): up to 24 hr | migration (PC3 cells [3]): reductions; also recorded: reduced

CC1(C)Cc2cccc(OC(=O)NCc3ccc(F)cc3)c2O1 [WWL38]
selectivity for KIAA1363 compared to FAAH (FAAH): good selectivity | cross-reactivity with HSL (HSL): cross-reactivity | cross-reactivity with AChE (AChE): cross-reactivity | pIC50 (mouse brain KIAA1363): ~6.70

From paper PMC3119342 (Chemistry & biology, 2011)
